Read-outs that look alike come from different tables or passages of the source. Bounds are passed on as bounds.

For one data set, the system named is HL-60 (leukemia) cells. Nature of the data set: MTT cytotoxicity assay, HL-60. It is filed as cell-based, human. Particulars: read-out: IC50, in vitro cytotoxicity, HL-60, HL-60 cells.
Another data set deals with Hep 3B (hepatoma) cells. The experiment in a line: MTT cytotoxicity assay, Hep 3B. It is filed as cell-based, human. Particulars: read-out: IC50, in vitro cytotoxicity, Hep 3B, Hep 3B cells.
For data set [1], the system named is HCT-116 (colon cancer) cells. The experiment in a line: MTT cytotoxicity assay, HCT-116. The data set is classed as cell-based, human. Particulars: read-out: IC50, in vitro cytotoxicity, HCT-116, HCT-116 cells.
The test system of the next data set is tubulin. The experiment in a line: Inhibition of [3H]colchicine binding to tubulin. Particulars: 1 µM tubulin, 5 µM [3H]colchicine, 10 min at 37 °C; for Inhibition of Colchicine Binding % inhibition at tested concentration, 1 µM: 1 µM inhibitor; for Inhibition of Colchicine Binding % inhibition at tested concentration, 5 µM: 5 µM inhibitor.
Data set [2] has as its system KB-VIN (p-glycoprotein-expressing epidermoid carcinoma of the nasopharynx) cells. Nature of the data set: SRB cytotoxicity assay, KB-VIN. The data set is classed as cell-based, human. Particulars: read-out: IC50, in vitro cytotoxicity, Kb-VIN, KB-VIN cells (vincristine-resistant). Summed up: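 For A549, KB, KB-VIN and DU145, an SRB assay was used. Cells were exposed to the test compound or DMSO, fixed with 10% TCA and stained with 0.4% (w/v) SRB in 1% acetic acid. Unbound dye was washed out with 1% acetic acid, bound dye solubilized in 10 mM Trizma base, and absorbance read at 515 nm.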

Data set [3] relates to KB (epidermoid carcinoma of the nasopharynx) cells. Nature of the data set: SRB cytotoxicity assay, KB. It is filed as cell-based, human. Particulars: read-out: IC50, in vitro cytotoxicity, KB. Summed up: (§1)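 Cells exposed to test compound or DMSO vehicle for the stated periods, then fixed with 10% TCA. Staining used 0.4% (w/v) sulforhodamine B in 1% acetic acid, with unbound dye washed out in 1% acetic acid. Bound dye was dissolved in 10 mM Trizma base and absorbance read at 515 nm. IC50 taken from the resulting absorbance data.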

Data set [4] concerns DU145 (prostate cancer) cells. Nature of the data set: SRB cytotoxicity assay, DU145. Particulars: read-out: IC50, in vitro cytotoxicity, DU145. The data set is classed as cell-based, human. The gist of the method: as §1
For data set [5], the system named is seven human cancer cell lines (HL-60, HCT-116, A549, Hep 3B, KB, KB-VIN, DU145). Nature of the data set: In vitro cytotoxicity, all seven cancer cell lines together. The data set is classed as cell-based. Particulars: read-out: IC50 values, range over all seven cancer cell lines.
Data set [6] concerns A549 (non-small cell lung carcinoma) cells. The experiment in a line: SRB cytotoxicity assay, A549. The data set is classed as cell-based, human. Particulars: read-out: IC50, in vitro cytotoxicity, A549. Summed up: as §1
For data set [7] the following is noted: ip, once weekly for 3 courses; prior in vivo study; cited from earlier work.
A further data set has as its system OVCAR-3 xenograft. Particulars: ip, once weekly for 3 courses, cited from earlier work.
Data set [8] has as its system 60 human tumor cell lines. The experiment in a line: NCI screening against 60 human tumor cell lines. The data set is classed as cell-based.
For data set [9] the following is noted: mice model, unpublished data.
The test system of data set [10] is HL-60, HCT-116, H226, A549, Hep G2 and A498 cancer cell lines. Nature of the data set: Cytotoxicity of deacetylated amides 46-53. Particulars: read-out: IC50 values, cytotoxicity. The data set is classed as cell-based.

Consider “2-(1-Anthracenyl)-6,7-methylenedioxyquinolin-4-one [Compound 45]”, for which the IC50 with HL-60 (leukemia) cells amounted to 530 nM; in the data set on Hep 3B (hepatoma) cells it was 2200 nM; in data set [1], 1600 nM.

In the case of “2-(1-Naphthalenyl)-6,7-methylenedioxyquinolin-4-one [Compound 39]”, the “Inhibition of Colchicine Binding % inhibition at tested concentration, 1 µM” value in the data set with tubulin amounted to 33%. In addition, in the data set on tubulin, the “Inhibition of Colchicine Binding % inhibition at tested concentration, 5 µM” value is 67%. In addition, the IC50 is 190 nM in data set [2]; 70 nM with HL-60 (leukemia) cells; 130 nM in [3]; 130 nM in data set [4]; 70 to 190 nM in data set [5]; 70 nM with Hep 3B (hepatoma) cells. Besides, the IC50 in data set [1] turned out to be 70 nM; in [6], 130 nM.

For “2-(2-Benzo[b]furyl)-6,7-methylenedioxyquinolin-4-one [Compound 38]”, the IC50 (in data set [2]; in the data set with HL-60 (leukemia) cells; in [3]; in [4]; with Hep 3B (hepatoma) cells; in data set [1]) was more than 1000 nM each time. For the same molecule, the IC50 in data set [6] is more than 1000 nM.

“2-(2-Benzo[b]thienyl)-6,7-methylenedioxyquinolin-4-one [Compound 36]”: the IC50 (in [2]; with HL-60 (leukemia) cells; in [3]; in data set [4]; with Hep 3B (hepatoma) cells; in data set [1]) was more than 1000 nM each time. For the same molecule, in [6], the IC50 was more than 1000 nM.

As to “2-(2-Naphthalenyl)-6,7-methylenedioxyquinolin-4-one [Compound 40]”, the IC50 in [2] was more than 1000 nM; in the data set on HL-60 (leukemia) cells, 500 nM; in [3], more than 1000 nM; in data set [4], more than 1000 nM; with Hep 3B (hepatoma) cells it was more than 1000 nM; in data set [1], more than 1000 nM. Also, the IC50 in data set [6] is more than 1000 nM.

Turning to “2-(2-Quinolinyl)-6,7-methylenedioxyquinolin-4-one [Compound 43]”, the IC50 (in [2]; in the data set on HL-60 (leukemia) cells; in data set [3]; in data set [4]; with Hep 3B (hepatoma) cells; in [1]) was more than 5000 nM throughout. The IC50 in data set [6] was more than 5000 nM.

Turning to “2-(2-fluorophenyl)-6,7-methylenedioxyquinolin-4-one [CHM-1]”, the “Maximum tolerated dose (MTD)” value in data set [7] is recorded as more than 200 mg/kg. In addition, the “Extension of life span of tumor-bearing mice” value is listed as 79% with OVCAR-3 xenograft (79 mg/kg), 133% in the data set with OVCAR-3 xenograft (134 mg/kg) and 124% in the data set on OVCAR-3 xenograft (200 mg/kg).

Turning to “2-(3-Benzo[b]furyl)-6,7-methylenedioxyquinolin-4-one [Compound 37]”, the “Inhibition of Colchicine Binding % inhibition at tested concentration, 1 µM” value with tubulin turned out to be 39%. The “Inhibition of Colchicine Binding % inhibition at tested concentration, 5 µM” value in the data set on tubulin is 51%. The IC50 in [2] was 590 nM; in the data set on HL-60 (leukemia) cells it was 30 nM; in [3], 1050 nM; in [4] it was 1870 nM; in the data set on Hep 3B (hepatoma) cells, 90 nM; in data set [1], 50 nM. In addition, in [6], the IC50 came to 2980 nM. Besides, the “Growth inhibition, NCI preliminary screening” value in data set [8] (HCC-2998, KM-12, SF-539, SNB-75, SK-MEL-5, IGROV1, OVCAR-3) is given as “significantly inhibited the growth”. The “Cytotoxicity against leukemia cell lines, NCI preliminary screening” value in data set [8] (many leukemia cell lines (Figure 5)) is “potent selective cytotoxicity”.

With “2-(3-Benzo[b]thienyl)-6,7-methylenedioxyquinolin-4-one [Compound 1]”, in the data set with tubulin, the “Inhibition of Colchicine Binding % inhibition at tested concentration, 1 µM” value came out at 25%. Further, the “Inhibition of Colchicine Binding % inhibition at tested concentration, 5 µM” value in the data set with tubulin came to 61%. The IC50 in data set [2] is more than 250 nM; in the data set on HL-60 (leukemia) cells, 170 nM; in data set [3], more than 250 nM; in data set [4], more than 250 nM; with Hep 3B (hepatoma) cells it was 60 nM; in data set [1], 140 nM. Moreover, in [6], the IC50 was more than 250 nM.

Regarding “2-(3-Quinolinyl)-6,7-methylenedioxyquinolin-4-one [Compound 42]”, the IC50 (in data set [2]; in the data set on HL-60 (leukemia) cells; in data set [3]; in data set [4]; in the data set with Hep 3B (hepatoma) cells; in data set [1]) was more than 100 nM throughout. Further, in [6], the IC50 is more than 100 nM.

In the case of “2-(4-Quinolinyl)-6,7-methylenedioxyquinolin-4-one [Compound 41]”, the IC50 (in [2]; in the data set on HL-60 (leukemia) cells; in data set [3]; in data set [4]; with Hep 3B (hepatoma) cells; in data set [1]) was more than 5000 nM in each case. Moreover, in data set [6], the IC50 is more than 5000 nM.

For “2-(5-Quinolinyl)-6,7-methylenedioxyquinolin-4-one [Compound 44]”, the IC50 (in data set [2]; in the data set on HL-60 (leukemia) cells; in [3]; in [4]; in the data set on Hep 3B (hepatoma) cells; in [1]) was more than 10000 nM each time. Also, in data set [6], the IC50 is more than 10000 nM.

As for `COc1cccc(-c2cc(O)c3cc(N4CCCC4)ccc3n2)c1` [B, 2-(3-methoxyphenyl)-6-pyrrolinylquinolin-4-one], in [7], the “Maximum tolerated dose (MTD)” value is 25 mg/kg. Moreover, the “Antitumor activity against the OVCAR-3 xenograft model” value in the data set with OVCAR-3 xenograft (at MTD 25 mg/kg, prior in vivo study) was “moderate antitumor activity”.

Take `O=P([O-])(O)Oc1cc(-c2ccccc2F)nc2cc3c(cc12)OCO3.[Na+]` [CHM-1-P-Na]: in data set [9], the “Metabolism of the 6,7-methylenedioxy moiety” value was “metabolized to an ortho-quinone”.

On to `O=C(Nc1ccc2c(c1)OCO2)c1csc2ccccc12` [Compound 46, N-(1,3-Benzodioxol-5-yl)-1-benzothiophene-3-carboxamide], for which, in data set [10], the IC50 is more than 10000 nM.

Consider `O=C(Nc1ccc2c(c1)OCO2)c1ccc2ccccc2c1` [Compound 50, N-(1,3-Benzodioxol-5-yl)naphthalene-2-carboxamide], for which, in [10], the IC50 was more than 10000 nM.

Regarding `O=C(Nc1ccc2c(c1)OCO2)c1ccnc2ccccc12` [Compound 51, N-(1,3-Benzodioxol-5-yl)quinoline-4-carboxamide], in [10], the IC50 was more than 10000 nM.

Regarding `O=C(Nc1ccc2c(c1)OCO2)c1cccc2ncccc12` [Compound 53, N-(1,3-Benzodioxol-5-yl)quinoline-5-carboxamide], the IC50 in data set [10] was more than 10000 nM.

These data come from paper PMC2761767 (Journal of medicinal chemistry, 2009).
